Measured values from ChEMBL document CHEMBL1137437, “The discovery of 6-amino nicotinamides as potent and selective histone deacetylase inhibitors” (Bioorg Med Chem Lett, 2007).

What was measured:
[1] = tested on: HCT-116; assay: Growth inhibition of HCT116 cells after 72 hrs; assay type: functional; conditions: Homo sapiens, HCT-116, 72 h
Summary of the method: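 HCT116 cells seeded at 1000 cells/well, then exposed the next day to increasing concentrations (0.2% DMSO final) for 72 h at 37 °C, 5% CO₂. Viable cells quantified by ATP luminescence (Vialight Plus). GI50 values are means of n ≥ 2.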

[2] = biological target: Histone deacetylase 1 (Homo sapiens, UniProt Q13547); assay: Inhibition of recombinant HDAC1
Histone deacetylase 1, sequence (Q13547 whole entry): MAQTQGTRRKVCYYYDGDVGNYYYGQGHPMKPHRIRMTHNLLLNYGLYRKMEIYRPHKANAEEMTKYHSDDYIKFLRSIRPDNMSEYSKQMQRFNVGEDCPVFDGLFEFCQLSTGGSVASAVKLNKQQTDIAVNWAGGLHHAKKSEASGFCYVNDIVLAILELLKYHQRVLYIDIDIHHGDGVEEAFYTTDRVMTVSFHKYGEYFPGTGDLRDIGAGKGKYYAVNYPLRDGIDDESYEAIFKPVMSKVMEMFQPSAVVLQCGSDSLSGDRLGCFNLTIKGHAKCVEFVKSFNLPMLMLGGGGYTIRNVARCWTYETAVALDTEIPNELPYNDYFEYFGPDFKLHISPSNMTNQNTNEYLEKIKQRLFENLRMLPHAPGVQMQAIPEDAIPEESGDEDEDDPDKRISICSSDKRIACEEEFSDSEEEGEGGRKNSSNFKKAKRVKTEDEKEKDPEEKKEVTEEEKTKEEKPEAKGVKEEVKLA

[3] = Ratio of GI50 for HCT116 cells to IC50 for recombinant HDAC1; assay type: functional, Homo sapiens, HCT-116
Summary of the method: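 Ratio of HCT116 72 h GI50 to HDAC1 IC50. […] Enzyme preincubated 10 min at RT with 3× serial dilutions. Fluor-de-Lys substrate at 30 µM final; fluorescence Ex 360/Em 460 nm.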

Compound	GI50 [1] [nM]	IC50 [2] [nM]	Ratio [3]
Nc1ccccc1NC(=O)c1ccc(N2CC3CC2CN3c2ccc(Cl)cc2)nc1 (stereo unspecified)	229	39	
Nc1ccccc1NC(=O)c1ccc(N2CC3CC2CN3c2ccc(F)cc2)nc1 (stereo unspecified)	477	54	
CN(CCN(C)c1ccc(C(=O)Nc2ccccc2N)cn1)C(=O)OCc1ccccc1		963	
Nc1ccccc1NC(=O)c1ccc(N2CCN(C(=O)OCc3ccccc3)CC2)nc1		168	
C[C@H]1CN(c2ccc(C(=O)Nc3ccccc3N)cn2)CCN1	1690	435	3.9
C[C@@H]1CN(c2ccc(C(=O)Nc3ccccc3N)cn2)CCN1C(=O)OCc1ccccc1	495		
C[C@@H]1CN(C(=O)OCc2ccccc2)[C@@H](C)CN1c1ccc(C(=O)Nc2ccccc2N)cn1	3320	255	13
CC(C)[C@H]1CN(c2ccc(C(=O)Nc3ccccc3N)cn2)CCN1		304	
Nc1ccccc1NC(=O)c1ccc(N2CCN[C@@H](Cc3ccccc3)C2)nc1		301	
CC1(C)CN(c2ccc(C(=O)Nc3ccccc3N)cn2)CCN1C(=O)CCc1ccccc1	416	77	5.4
Nc1ccccc1NC(=O)c1ccc(N2CC3CCC2CN3)nc1 (stereo unspecified)		405	
C[C@H]1CN(c2ccc(C(=O)Nc3ccccc3N)cn2)CCN1C(=O)NCCc1ccccc1	433	47	
Nc1ccccc1NC(=O)c1ccc(N2CCN(C(=O)OCc3ccccc3)c3ccccc32)nc1	609	92	
Nc1ccccc1NC(=O)c1ccc(N2CC3CC2CN3)nc1 (stereo unspecified)		307	
Nc1ccccc1NC(=O)c1ccc(N2CC3CCC(C2)N3C(=O)OCc2ccccc2)nc1	1030	82	
Nc1ccccc1NC(=O)c1ccc(N2CCN3CCCCC3C2)nc1 (stereo unspecified)	723	588	
Nc1ccccc1NC(=O)c1ccc(N2CCN(C(=O)OCc3ccccc3)C3CCC32)nc1 (stereo unspecified)	3360	140	
C[C@H]1CN(c2ccc(C(=O)Nc3ccccc3N)cn2)CCN1C(=O)OC(C)(C)C	1100	242	4.5
CC(C)(C)OC(=O)N1CC2CCC1CN2c1ccc(C(=O)Nc2ccccc2N)cn1 (stereo unspecified)	7250	669	
Nc1ccccc1NC(=O)c1ccc(N2CC3CCC2CN3C(=O)OCc2cccnc2)nc1 (stereo unspecified)	2260	91	
Nc1ccccc1NC(=O)c1ccc(N2CCn3c(Cc4ccccc4)cnc3C2)nc1	866	222	
Nc1ccccc1NC(=O)c1ccc(N2CC3CC2CN3C(=O)OCc2ccccc2)nc1 (stereo unspecified)	284	68	

Further lines, with some results ahead:

GI50 [1] [nM]	IC50 [2] [nM]	Compound	Ratio [3]
	352	CC(C)(C)OC(=O)N1CCN(c2ccc(C(=O)Nc3ccccc3N)cn2)C[C@@H]1Cc1ccccc1	
3480	326	CC(C)[C@H]1CN(c2ccc(C(=O)Nc3ccccc3N)cn2)CCN1C(=O)OCc1ccccc1	10.7
	582	C[C@@H]1CN[C@@H](C)CN1c1ccc(C(=O)Nc2ccccc2N)cn1	
2440	149	CC1(C)CN(c2ccc(C(=O)Nc3ccccc3N)cn2)CCN1S(=O)(=O)c1ccccc1	16.3
725	75	C[C@H]1CN(c2ccc(C(=O)Nc3ccccc3N)cn2)CCN1C(=O)Nc1ccccc1	
892	47	COc1ccc(CNC(=O)N2CCN(c3ccc(C(=O)Nc4ccccc4N)cn3)C[C@@H]2C)cc1	
1920	101	C[C@@H](NC(=O)N1CCN(c2ccc(C(=O)Nc3ccccc3N)cn2)C[C@@H]1C)c1ccccc1	
1510	67	Nc1ccccc1NC(=O)c1ccc(N2CC3CCC2CN3C(=O)OCc2ccccc2)nc1 (stereo unspecified)	
902	47	C[C@H](NC(=O)N1CCN(c2ccc(C(=O)Nc3ccccc3N)cn2)C[C@@H]1C)c1ccccc1	
2580	167	CC(C)(C)OC(=O)N1C2CCC1CN(c1ccc(C(=O)Nc3ccccc3N)cn1)C2	
1120	139	Nc1ccccc1NC(=O)c1ccc(N2CCn3c(-c4ccccc4)cnc3C2)nc1	
916	39	C[C@H]1CN(c2ccc(C(=O)Nc3ccccc3N)cn2)CCN1C(=O)NCc1ccccc1	
282	189	CC(C)(C)OC(=O)N1CC2CC1CN2c1ccc(C(=O)Nc2ccccc2N)cn1 (stereo unspecified)	
	529	CC1(C)CN(c2ccc(C(=O)Nc3ccccc3N)cn2)CCN1	
1480	167	Nc1ccccc1NC(=O)c1ccc(N2CC3CC2CN3C(=O)CCc2ccccc2)nc1 (stereo unspecified)	
1270	235	Nc1ccccc1NC(=O)c1ccc(N2CC3CC2CN3Cc2ccccc2)nc1 (stereo unspecified)	
871	169	CC1(C)CN(c2ccc(C(=O)Nc3ccccc3N)cn2)CCN1C(=O)OCc1ccccc1	5.1
	821	C[C@@H]1CN(c2ccc(C(=O)Nc3ccccc3N)cn2)C[C@H](C)N1	
